Reference: ChEMBL document CHEMBL1795311, “Synthesis, antiproliferative activity, and mechanism of action of a series of 2-{[(2E)-3-phenylprop-2-enoyl]amino}benzamides” (Eur J Med Chem, 2011)

Tests used:
[1] = tested on: K562; assay: Antiproliferative activity against human K562 cells at 10 uM after 48 hrs by trypan blue assay; format: functional; conditions: K562, 48 h, read-out: GI
[2] = tested on: K562; assay: Growth inhibition of human K562 cells after 48 hrs by trypan blue assay; format: functional, cell-based; conditions: K562, 48 h
[3] = tested on: CCRF-CEM; assay: Growth inhibition of human CCRF-CEM cells after 48 hrs by SRB assay; format: functional
Procedure, shortened: (§1)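 NCI DTP panel cells grown in RPMI 1640 with 5% FBS and 2 mM L-glutamine, preincubated 24 h, then given five concentrations (10-fold or ½-log dilutions from DMSO stock) for 48 h at 37 °C. Cells fixed with TCA, stained with SRB, absorbance read at 515 nm, with time-zero plates as reference.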

[4] = tested on: HL-60; assay: Growth inhibition of human HL60 cells after 48 hrs by SRB assay; format: functional; conditions: HL-60, 48 h; procedure, shortened: as §1
[5] = tested on: K562; assay: Growth inhibition of human K562 cells after 48 hrs by SRB assay; format: functional; conditions: K562, 48 h; procedure, shortened: as §1
[6] = tested on: MOLT-4; assay: Growth inhibition of human MOLT4 cells after 48 hrs by SRB assay; format: functional; conditions: MOLT-4, 48 h; procedure, shortened: as §1
[7] = tested on: RPMI-8226; assay: Growth inhibition of human RPMI8226 cells after 48 hrs by SRB assay; format: functional; conditions: RPMI-8226, 48 h; procedure, shortened: as §1
[8] = tested on: A549; assay: Growth inhibition of human A549 cells after 48 hrs by SRB assay; format: functional; conditions: A549, 48 h; procedure, shortened: as §1
[9] = tested on: EKVX; assay: Growth inhibition of human EKVX cells after 48 hrs by SRB assay; format: functional; procedure, shortened: as §1
[10] = tested on: HOP-62; assay: Growth inhibition of human HOP62 cells after 48 hrs by SRB assay; format: functional; conditions: HOP-62, 48 h; procedure, shortened: as §1
[11] = tested on: HOP-92; assay: Growth inhibition of human HOP92 cells after 48 hrs by SRB assay; format: functional; conditions: HOP-92, 48 h; procedure, shortened: as §1
[12] = tested on: NCI-H226; assay: Growth inhibition of human NCI-H226 cells after 48 hrs by SRB assay; format: functional; conditions: NCI-H226, 48 h; procedure, shortened: as §1
[13] = tested on: NCI-H23; assay: Growth inhibition of human NCI-H23 cells after 48 hrs by SRB assay; format: functional; conditions: NCI-H23, 48 h; procedure, shortened: as §1
[14] = tested on: NCI-H460; assay: Growth inhibition of human NCI-H460 cells after 48 hrs by SRB assay; format: functional; conditions: NCI-H460, 48 h; procedure, shortened: as §1
[15] = tested on: NCI-H522; assay: Growth inhibition of human NCI-H522 cells after 48 hrs by SRB assay; format: functional; conditions: NCI-H522, 48 h; procedure, shortened: as §1
[16] = tested on: COLO 205; assay: Growth inhibition of human COLO205 cells after 48 hrs by SRB assay; format: functional; conditions: COLO 205, 48 h; procedure, shortened: as §1
[17] = tested on: HCC 2998; assay: Growth inhibition of human HCC2998 cells after 48 hrs by SRB assay; format: functional; conditions: HCC 2998, 48 h; procedure, shortened: as §1
[18] = tested on: HCT-116; assay: Growth inhibition of human HCT116 cells after 48 hrs by SRB assay; format: functional; conditions: HCT-116, 48 h; procedure, shortened: as §1
[19] = tested on: HCT-15; assay: Growth inhibition of human HCT15 cells after 48 hrs by SRB assay; format: functional; conditions: HCT-15, 48 h; procedure, shortened: as §1
[20] = tested on: HT-29; assay: Growth inhibition of human HT-29 cells after 48 hrs by SRB assay; format: functional; conditions: HT-29, 48 h; procedure, shortened: as §1
[21] = tested on: KM12; assay: Growth inhibition of human KM12 cells after 48 hrs by SRB assay; format: functional; conditions: KM12, 48 h; procedure, shortened: as §1
[22] = tested on: SW-620; assay: Growth inhibition of human SW620 cells after 48 hrs by SRB assay; format: functional; conditions: SW-620, 48 h
Procedure, shortened: (§2)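 Run by the NCI Developmental Therapeutics Program: cells in RPMI 1640 with 5% FBS and 2 mM L-glutamine, plated at 5000–40,000 cells/well and grown 24 h before dosing. Drug (DMSO stock) given at five concentrations for 48 h at 37 °C, 5% CO2. Adherent cells fixed with cold TCA, stained with 0.4% SRB and read at 515 nm. GI50, TGI and LC50 taken from the time-zero, control and treated absorbances.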

[23] = tested on: SF-268; assay: Growth inhibition of human SF268 cells after 48 hrs by SRB assay; format: functional; conditions: SF-268, 48 h; procedure, shortened: as §1
[24] = tested on: SF-295; assay: Growth inhibition of human SF295 cells after 48 hrs by SRB assay; format: functional; conditions: SF-295, 48 h; procedure, shortened: as §1
[25] = tested on: SF-539; assay: Growth inhibition of human SF539 cells after 48 hrs by SRB assay; format: functional; conditions: SF-539, 48 h; procedure, shortened: as §1
[26] = tested on: SNB-19; assay: Growth inhibition of human SNB19 cells after 48 hrs by SRB assay; format: functional; conditions: SNB-19, 48 h; procedure, shortened: as §2
[27] = tested on: SNB-75; assay: Growth inhibition of human SNB75 cells after 48 hrs by SRB assay; format: functional; conditions: SNB-75, 48 h; procedure, shortened: as §2
[28] = tested on: U-251; assay: Growth inhibition of human U251 cells after 48 hrs by SRB assay; format: functional; conditions: U-251, 48 h; procedure, shortened: as §2

NC(=O)c1cc(I)ccc1NC(=O)/C=C/c1ccccc1Cl
inhibition of growth at 10 µM [1]: 74.1%
IC50 [2]: 1200 nM
GI50 [3]: 484 nM
GI50 [4]: 165 nM
GI50 [5]: 370 nM
GI50 [6]: 1420 nM
GI50 [7]: 772 nM
GI50 [8]: 1870 nM
GI50 [9]: 1000 nM
GI50 [10]: 2300 nM
GI50 [11]: 13200 nM
GI50 [12]: 1140 nM
GI50 [13]: 1390 nM
GI50 [14]: 479 nM
GI50 [15]: 459 nM
GI50 [16]: 797 nM
GI50 [17]: 984 nM
GI50 [18]: 509 nM
GI50 [19]: 987 nM
GI50 [20]: 376 nM
GI50 [21]: 533 nM
GI50 [22]: 605 nM
GI50 [23]: 778 nM
GI50 [24]: 415 nM
GI50 [25]: 444 nM
GI50 [26]: 1410 nM
GI50 [27]: 1220 nM
GI50 [28]: 663 nM
